In ChEMBL document CHEMBL4184311, “Design, synthesis, and evaluation of simple phenol amides as ERRγ agonists” (Bioorg Med Chem Lett, 2018):
Active and inactive are the calls of the source. The rule behind the calls is not given here.

Assays:
[1] = target: T1, Steroid hormone receptor ERR2 (Homo sapiens, UniProt O95718); assay: Agonist activity at alphaHis-SUMO-tagged ERRbeta-LBD (unknown origin) assessed as decrease in RIP140 peptide recruitment by TR-FRET assay
T1 sequence (O95718 whole entry): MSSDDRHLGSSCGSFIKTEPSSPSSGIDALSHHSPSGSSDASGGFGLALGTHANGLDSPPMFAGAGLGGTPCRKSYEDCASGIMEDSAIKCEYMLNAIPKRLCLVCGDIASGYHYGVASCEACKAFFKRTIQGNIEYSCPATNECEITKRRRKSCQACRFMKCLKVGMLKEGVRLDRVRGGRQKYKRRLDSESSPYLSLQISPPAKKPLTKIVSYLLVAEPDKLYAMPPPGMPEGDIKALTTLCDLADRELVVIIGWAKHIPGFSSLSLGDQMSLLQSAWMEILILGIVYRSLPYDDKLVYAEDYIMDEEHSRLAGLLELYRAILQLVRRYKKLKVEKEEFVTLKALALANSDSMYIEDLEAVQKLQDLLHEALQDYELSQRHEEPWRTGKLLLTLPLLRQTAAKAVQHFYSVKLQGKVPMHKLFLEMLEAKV
Summary of the method: (§1)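 Terbium/fluorescein TR-FRET read-out: excitation 340 nm, emission 520 nm (fluorescein) and 490 nm (terbium). The 520/490 nm ratio is expressed as fold change over a DMSO-only control and plotted against concentration to give EC50.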

[2] = Half life in human liver microsomes at 1 uM in presence of NADPH by LC-MS/MS analysis; type: ADME, microsome
[3] = Half life in mouse liver microsomes at 1 uM in presence of NADPH by LC-MS/MS analysis; type: ADME, microsome
Homo sapiens = species: Homo sapiens; assay: Selectivity ratio of EC50 for alphaHis-SUMO-tagged ERRbeta-LBD (unknown origin) to EC50 for human N-terminal alphaHis-SUMO-tagged ERRgamma-LBD (229 to 458 residues) expressed in Escherichia coli BL21 gold (DE3) cells
[4] = Half life in rat liver microsomes at 1 uM in presence of NADPH by LC-MS/MS analysis; type: ADME, microsome
[5] = target: T2, Estrogen-related receptor gamma (Homo sapiens, UniProt P62508); assay: Agonist activity at human N-terminal alphaHis-SUMO-tagged ERRgamma-LBD (229 to 458 residues) expressed in Escherichia coli BL21 gold (DE3) cells assessed as decrease in RIP140 peptide recruitment after 2 hrs by TR-FRET assay; details: read-out: EC50
T2 sequence (P62508 whole entry): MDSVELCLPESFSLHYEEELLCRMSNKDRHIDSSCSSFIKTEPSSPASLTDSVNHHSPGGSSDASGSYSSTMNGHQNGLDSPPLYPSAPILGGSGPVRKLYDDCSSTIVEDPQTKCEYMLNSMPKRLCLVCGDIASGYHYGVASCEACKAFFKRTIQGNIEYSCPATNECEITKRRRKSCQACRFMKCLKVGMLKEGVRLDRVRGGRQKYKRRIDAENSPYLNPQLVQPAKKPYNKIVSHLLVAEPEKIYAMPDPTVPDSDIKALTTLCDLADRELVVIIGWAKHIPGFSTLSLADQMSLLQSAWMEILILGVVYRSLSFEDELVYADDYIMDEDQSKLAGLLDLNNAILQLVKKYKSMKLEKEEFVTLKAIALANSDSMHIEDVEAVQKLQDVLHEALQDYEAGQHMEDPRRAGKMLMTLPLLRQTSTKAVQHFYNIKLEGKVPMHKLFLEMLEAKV
Summary of the method: (§2)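 Terbium/fluorescein TR-FRET read-out: excitation 340 nm, emission 520 nm (fluorescein) and 490 nm (terbium). The 520/490 nm ratio is expressed as fold change over a DMSO-only control. Values are the arithmetic mean of at least two separate runs.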

[6] = target: T3, Steroid hormone receptor ERR1 (Homo sapiens) (UniProt P11474); assay: Agonist activity at alphaHis-SUMO-tagged ERRalpha-LBD (unknown origin) assessed as decrease in RIP140 peptide recruitment by TR-FRET assay; summary of the method: as §1
T3 sequence (whole entry): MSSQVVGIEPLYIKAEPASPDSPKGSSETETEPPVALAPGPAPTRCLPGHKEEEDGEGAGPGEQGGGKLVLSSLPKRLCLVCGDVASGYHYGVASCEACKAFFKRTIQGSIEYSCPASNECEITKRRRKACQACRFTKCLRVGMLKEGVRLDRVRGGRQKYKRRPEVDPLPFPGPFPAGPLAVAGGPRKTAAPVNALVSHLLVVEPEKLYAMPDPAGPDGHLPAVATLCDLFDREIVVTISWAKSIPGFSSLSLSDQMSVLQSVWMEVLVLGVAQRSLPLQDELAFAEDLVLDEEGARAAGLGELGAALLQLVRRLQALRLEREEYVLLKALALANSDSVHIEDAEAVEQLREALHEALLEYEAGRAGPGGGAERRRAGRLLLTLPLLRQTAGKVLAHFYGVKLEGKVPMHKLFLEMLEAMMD

[7] = target: T2, Estrogen-related receptor gamma; assay: Inverse agonist activity at human N-terminal alphaHis-SUMO-tagged ERRgamma-LBD (229 to 458 residues) expressed in Escherichia coli BL21 gold (DE3) cells assessed as decrease in RIP140 peptide recruitment after 2 hrs by TR-FRET assay; summary of the method: as §2
[8] = target: T2, Estrogen-related receptor gamma; assay: Partial agonist activity at human N-terminal alphaHis-SUMO-tagged ERRgamma-LBD (229 to 458 residues) expressed in Escherichia coli BL21 gold (DE3) cells assessed as increase in RIP140 peptide recruitment after 2 hrs by TR-FRET assay
[9] = target: T2, Estrogen-related receptor gamma; assay: Agonist activity at Gal4 fused ERRgamma-LBD (unknown origin) expressed in HEK293T cells after 20 hrs by UAS-luciferase reporter gene assay; type: cell-based
Summary of the method: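 HEK293T cells carrying Gal4-ERRγ fusion with UAS-luciferase reporter; compounds run as concentration-response curves; counterscreened in parallel against Gal4-VP16::UAS-Luc to flag non-specific activation.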

For Cc1cc(O)ccc1C(=O)NCCc1ccc(C(C)(C)C)cc1, the EC50 [1] was 0.02 µM, the t1/2 [2] was 3.6 min and the t1/2 [3] was 1.5 min. For the same molecule, the Ratio EC50 (Homo sapiens) was 30 to 40, the t1/2 [4] was 1.5 min and the EC50 [5] was 0.76 µM.
For CC(C)(C)c1ccc(CCNC(=O)c2ccc(O)cc2Cl)cc1, the EC50 [1] was 0.031 µM, the t1/2 [2] was 2.9 min and the t1/2 [3] was 1.2 min. The Ratio EC50 (Homo sapiens) was 30 to 40, the t1/2 [4] was 1.1 min and the EC50 [5] was 0.95 µM.
For CC(C)(C)c1ccc(CCNC(=O)Cc2ccc(O)cc2)cc1, the EC50 [1] was 2.7 µM, the Activity [6] was “inactive” and the EC50 [5] was 0.95 µM.
For CC(C)(C)c1ccc(CCNC(=O)c2ccccc2O)cc1, the EC50 [7] was 2.9 µM.
In the case of CC(C)(C)c1ccc(CCNC(=O)c2ccc(O)cc2N)cc1, the EC50 [1] is reported as 0.045 µM, the EC50 [8] is reported as 0.3 µM and the Ratio EC50 (Homo sapiens) is reported as 7 to 8.
For CC(C)(C)c1ccc(CCNC(=O)c2ccc(O)cc2)cc1, the EC50 [1] was 0.09 µM, the t1/2 [2] was 6.8 min and the t1/2 [3] was 3.3 min. It also gave a Ratio EC50 (Homo sapiens) of 7 to 8, a t1/2 [4] of 1.6 min and an EC50 [9] of 4.7 µM. The Activity [6] was “inactive” and the EC50 [5] was 0.7 µM.
In the case of CCN(CC)c1ccc(CCNC(=O)c2ccc(O)cc2)cc1, the EC50 [1] is reported as 0.63 µM, the t1/2 [2] is reported as 3.1 min and the t1/2 [3] is reported as 2.2 min. For the same molecule, the t1/2 [4] was 3.9 min, the Activity [6] was “inactive” and the EC50 [5] was 0.39 µM.
